ChEMBL document CHEMBL4350973, “CF2H, a Functional Group-Dependent Hydrogen-Bond Donor: Is It a More or Less Lipophilic Bioisostere of OH, SH, and CH3?” (J Med Chem, 2019)

Assays:
[1] = Octanol/water partition co-efficient, log P of compound by UV-spectrophotometry-based shake-flask method; format: physicochemical
Procedure, shortened: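 Shake-flask partition between octanol and water, each pre-saturated with the other phase for at least 24 h. Compound dissolved at 10 mM in water-saturated octanol; water/octanol volume ratio set from preliminary runs according to polarity. Phases centrifuged 3000 rpm, 5 min. Diluted octanol phase read by UV absorbance at λmax, absorbance kept within 0.2-1. Water concentration obtained by difference; log P from the volume ratio. Triplicates.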

[2] = Lipophilicity, log P of the compound; format: physicochemical; settings: octanol/water
Procedure, shortened: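 Shake-flask partition between mutually pre-saturated octanol and water (at least 24 h pre-saturation). Compound dissolved at 10 mM in water-saturated octanol; water/octanol volume ratio set by preliminary runs according to polarity. Phases centrifuged 3000 rpm, 5 min; diluted octanol aliquot read by UV absorbance at λmax (range 0.2-1). Water concentration obtained by difference; log P from volume ratio; triplicates.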

Structure (SMILES) | logP [1] | logP [2]
Cc1ccc(Br)cc1 | 2.91 | 
COC(=O)c1ccccc1 [METHYL BENZOATE] | 2.27 | 
FC(F)c1ccc(Br)cc1 | 2.78 | 
O=S(=O)(CCc1ccccc1)C(F)F | 1.87 | 
O=C(OC(F)F)c1ccccc1 | 2.66 | 
FC(F)c1ccccc1 | 2.4 | 
O=[N+]([O-])c1ccc([S+]([O-])C(F)F)cc1 (centres undefined) | 1.37 | 
CSCCc1ccccc1 | 2.95 | 
COc1ccc(C)cc1 | 2.67 | 
COc1ccc(C(F)F)cc1 | 2.61 | 
Cc1ccc([N+](=O)[O-])cc1 [4-NITROTOLUENE] | 2.35 | 
N#Cc1ccc(C(F)F)cc1 | 1.75 | 
COCCc1ccccc1 | 2.23 | 
FC(F)CCc1ccccc1 | 3.02 | 
O=C1c2ccccc2C(=O)N1C(F)F | 1.53 | 
CCCc1ccccc1 |  | 3.7
Cc1ccc(C#N)cc1 | 2 | 
CS(=O)(=O)CCc1ccccc1 | 0.82 | 
Cc1ccc(C)cc1 [P-XYLENE] | 3.08 | 
FC(F)OCCc1ccccc1 | 3.16 | 
O=[N+]([O-])c1ccc(S(=O)(=O)C(F)F)cc1 | 1.7 | 
CN1C(=O)c2ccccc2C1=O | 1.33 | 
Cc1ccc(C(F)F)cc1 | 2.94 | 
[O-][S+](CCc1ccccc1)C(F)F (centres undefined) | 1.42 | 
O=[N+]([O-])c1ccc(C(F)F)cc1 | 2.12 | 
FC(F)SCCc1ccccc1 | 3.16 | 
C[S+]([O-])c1ccc([N+](=O)[O-])cc1 (centres undefined) | 0.49 | 
CS(=O)(=O)c1ccc([N+](=O)[O-])cc1 | 0.61 | 
C[S+]([O-])CCc1ccccc1 (centres undefined) | 0.63 | 
